Test results published in ChEMBL document CHEMBL4425132, “Antibacterial and Solubility Optimization of Thiomuracin A” (J Med Chem, 2016).
In brackets after ≈: the same amount, converted by molar mass.

What was measured:
Enterococcus faecalis [1] = assay: Antimicrobial activity against Enterococcus faecalis ATCC 29212 by broth microdilution method; type: functional
In short: (§1)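 MICs determined by CLSI broth microdilution. Broth microdilution was used for every species tested, including the anaerobe C. difficile.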

Enterococcus faecium = assay: Antimicrobial activity against Enterococcus faecium 7130724 by broth microdilution method; type: functional; in short: as §1
Staphylococcus aureus [2] = assay: Antimicrobial activity against methicillin-resistant Staphylococcus aureus by broth microdilution method; type: functional
In short: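 Broth microdilution MIC following CLSI methods, with broth microdilution used for all species.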

Streptococcus pyogenes = assay: Antimicrobial activity against Streptococcus pyogenes ATCC BAA-595 by broth microdilution method; type: functional; in short: as §1
Clostridioides difficile [3] = assay: Antimicrobial activity against Clostridium difficile ATCC 43255 by broth microdilution method; type: functional; in short: as §1
[4] = Aqueous solubility of the compound at 20 mg/ml after 24 hrs RP-HPLC based shake flask method; type: physicochemical; details: aqueous medium
In short: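 Compound samples examined for dissolution. Clear solutions were reported as >starting concentration, with pH recorded. Samples with visible particles were filtered through 0.22 µ PVDF membranes, pH recorded, and dissolved drug quantified by RP-HPLC.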

Clostridioides difficile [5] = assay: Antimicrobial activity against Clostridium difficile ATCC 43255 infected in golden Syrian hamster assessed as animal survival at 25 mg/kg, po for 5 days dosed starting 24 hrs after infection measured for 16 days; type: functional; details: ATCC 43255, po
In short: (§2)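 Hamsters given a single subcutaneous clindamycin injection (10 mg/kg) on day -1. About 24 h later they were infected by oral gavage with ~7.5 x10^6 CFU/hamster. Inoculum was prepared from overnight plates resuspended in reinforced clostridial medium + 1% oxyrase. Oral dosing once daily for up to 5 days, 8 animals per dose. Animals observed twice daily for mortality, diarrhea and morbidity. Vehicle-only control group.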

Staphylococcus aureus [6] = assay: Antimicrobial activity against Staphylococcus aureus ATCC 49951 infected in CD1 mouse systemic infection model dosed intravenously 1 and 5 hrs after inoculation; type: functional; details: for ED50: ATCC 49951, iv
Enterococcus faecalis [7] = assay: Antimicrobial activity against Enterococcus faecalis NB04025 infected in CD1 mouse systemic infection model dosed intravenously once immediately following bacterial inoculation; type: functional; details: for ED50: NB04025, iv
Clostridioides difficile [8] = assay: Antimicrobial activity against Clostridium difficile ATCC 43255 infected in golden Syrian hamster assessed as animal survival at 20 mg/kg, po for 5 days dosed starting 24 hrs after infection measured for 16 days; type: functional; details: ATCC 43255, po; in short: as §2
Clostridioides difficile [9] = assay: Antimicrobial activity against Clostridium difficile ATCC 43255 infected in golden Syrian hamster assessed as animal survival at 5 mg/kg, po for 5 days dosed starting 24 hrs after infection measured for 16 days; type: functional; details: ATCC 43255, po; in short: as §2
[10] = AUC in Sprague-Dawley rat at 1 mg/kg, iv by LC-MS/MS method; type: ADME, organism-based; details: in vivo
In short: (§3)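 Rats fasted overnight before dosing and for 8 hr after. Blood collected into K2-EDTA tubes and centrifuged to plasma. Plasma protein-precipitated with acetonitrile containing glyburide internal standard. Analysis by LC-MS/MS on reversed-phase C18 columns with a 5% to 95% acetonitrile gradient over ~3.5 min (0.1% formic acid in both phases).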

[11] = Clearance in Sprague-Dawley rat at 1 mg/kg, iv by LC-MS/MS method; type: ADME, organism-based; details: in vivo; in short: as §3
[12] = Volume of distribution at steady state in Sprague-Dawley rat at 1 mg/kg, iv by LC-MS/MS method; type: ADME, organism-based; details: in vivo, read-out: Vdss; in short: as §3
[13] = Half life in Sprague-Dawley rat at 1 mg/kg, iv by LC-MS/MS method; type: ADME, organism-based; details: in vivo; in short: as §3
Clostridioides difficile [14] = assay: Antimicrobial activity against Clostridium difficile ATCC 43255 infected in golden Syrian hamster assessed as animal survival at 10 mg/kg, po for 5 days dosed starting 24 hrs after infection measured for 16 days; type: functional; details: ATCC 43255, po; in short: as §2
Staphylococcus aureus [15] = assay: Antimicrobial activity against Staphylococcus aureus ATCC 49951; type: functional
In short: (§4)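 MIC by CLSI broth microdilution against the strains used in the mouse infection model.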

Enterococcus faecalis [16] = assay: Antimicrobial activity against Enterococcus faecalis NB04025; type: functional; in short: as §4

Row | SMILES | MIC (Enterococcus faecalis [1]) [µg/mL] | MIC (Enterococcus faecium) [µg/mL] | MIC (Staphylococcus aureus [2]) [µg/mL] | MIC (Streptococcus pyogenes) [µg/mL] | MIC (Clostridioides difficile [3]) [µg/mL] | solubility thermodynamic at 24 h [4] [µg/mL] | survival at 25 mg/kg (Clostridioides difficile [5]) [%] | ED50 (Staphylococcus aureus [6]) [mg/kg] | ED50 (Enterococcus faecalis [7]) [mg/kg] | further results
1 | Cc1sc2nc1C(=O)N[C@@H]([C@H](O)c1ccccc1)c1nc(cs1)C(=O)N[C@@H](Cc1ccc(O)cc1)C(=O)NCC(=O)N1C[C@H](O)[C@H](C)[C@H]1c1nc(cs1)-c1nc(cs1)-c1nc(-c3nc(C(=O)O)cs3)ccc1-c1nc(cs1)C(=O)N[C@H]2CC(N)=O | 0.5 (≈ 0.397 µM) | 0.5 (≈ 0.397 µM) | 2 (≈ 1.59 µM) | 0.5 (≈ 0.397 µM) | 0.125 (≈ 0.0993 µM) | 1 (≈ 0.795 µM) | 75 | – | – | –
2 | CN[C@H](CC(C)C)C(=O)N[C@H]1C(=O)N[C@@H](CC(N)=O)C(=O)N[C@H]2C(=O)N[C@H]3C(=O)N[C@H](C(=O)N[C@H](C(=O)O)c4cc(O)cc(O)c4-c4cc3ccc4O)[C@H](O)c3ccc(c(Cl)c3)Oc3cc2cc(c3O[C@@H]2O[C@H](CO)[C@@H](O)[C@H](O)[C@H]2O[C@H]2C[C@](C)(N)[C@H](O)[C@H](C)O2)Oc2ccc(cc2Cl)[C@H]1O [VANCOMYCIN] | – | – | – | – | – | – | – | 1.1 | 7.74 | survival at 20 mg/kg (Clostridioides difficile [8]): 38%
3 | Cc1sc2nc1C(=O)N[C@@H]([C@H](O)c1ccccc1)c1nc(cs1)C(=O)N[C@@H](Cc1ccc(O)cc1)C(=O)NCC(=O)N1C[C@H](O)[C@H](C)[C@H]1c1nc(cs1)-c1nc(cs1)-c1nc(-c3nc(C(=O)N(CCCCC(=O)O)[C@H]4CC[C@H](C(=O)O)CC4)cs3)ccc1-c1nc(cs1)C(=O)N[C@H]2CC(N)=O | 1 (≈ 0.674 µM) | 1 (≈ 0.674 µM) | 2 (≈ 1.35 µM) | 0.5 (≈ 0.337 µM) | 0.125 (≈ 0.0842 µM) | 3400 (≈ 2290 µM) | – | – | – | –
4 | COCc1sc2nc1C(=O)NCC(=O)N[C@@H]([C@@H](O)c1ccccc1)c1nc(cs1)-c1nc(cs1)-c1nc(-c3nc(N(CCCCC(=O)O)C(=O)O[C@H]4CC[C@H](C(=O)O)CC4)cs3)ccc1-c1nc(cs1)C(=O)N[C@@H](CC(N)=O)C1=NC(C)=C(S1)C(=O)N[C@H]2C(C)C | – | – | – | – | – | – | – | – | – | survival at 5 mg/kg (Clostridioides difficile [9]): 71 to 75%
5 | Cc1sc2nc1C(=O)N[C@@H]([C@H](O)c1ccccc1)c1nc(cs1)C(=O)N[C@@H](Cc1ccc(O)cc1)C(=O)NCC(=O)N1C[C@H](O)[C@H](C)[C@H]1c1nc(cs1)-c1nc(cs1)-c1nc(-c3nc(C(=O)N[C@H]4CC[C@H](C(=O)O)CC4)cs3)ccc1-c1nc(cs1)C(=O)N[C@H]2CC(N)=O | 0.125 (≈ 0.0903 µM) | 0.125 (≈ 0.0903 µM) | 0.25 (≈ 0.181 µM) | 0.25 (≈ 0.181 µM) | 0.03 (≈ 0.0217 µM) | 750 (≈ 542 µM) | – | 3.42 | 0.71 | AUC [10]: 13.2 µM·h; clearance [11]: 0.98 mL/min/kg; Vd [12]: 0.032 L/kg; half-life [13]: 1.8 h; Activity (Staphylococcus aureus [6]): Dose-dependent effect; Activity (Enterococcus faecalis [7]): Dose-dependent effect; survival at 10 mg/kg (Clostridioides difficile [14]): 0%
6 | Cc1sc2nc1C(=O)N[C@@H]([C@H](O)c1ccccc1)c1nc(cs1)C(=O)N[C@@H](Cc1ccc(O)cc1)C(=O)NCC(=O)N1C[C@H](O)[C@H](C)[C@H]1c1nc(cs1)-c1nc(cs1)-c1nc(-c3nc(C(N)=O)cs3)ccc1-c1nc(cs1)C(=O)N[C@H]2CC(N)=O | 0.25 (≈ 0.199 µM) | 0.5 (≈ 0.398 µM) | 0.25 (≈ 0.199 µM) | 1 (≈ 0.795 µM) | < 0.008 | – | 0 | 8 | 1.5 | MIC (Staphylococcus aureus [15]): 1 µg/mL (≈ 0.795 µM); MIC (Enterococcus faecalis [16]): 0.125 µg/mL (≈ 0.0994 µM)
7 | CCCCCCCCCC(=O)N[C@@H](Cc1c[nH]c2ccccc12)C(=O)N[C@H](CC(N)=O)C(=O)N[C@@H](CC(=O)O)C(=O)N[C@@H]1C(=O)NCC(=O)N[C@@H](CCCN)C(=O)N[C@@H](CC(=O)O)C(=O)N[C@H](C)C(=O)N[C@@H](CC(=O)O)C(=O)NCC(=O)N[C@H](CO)C(=O)N[C@@H]([C@H](C)CC(=O)O)C(=O)N[C@@H](CC(=O)c2ccccc2N)C(=O)O[C@@H]1C | – | – | – | – | – | – | – | 0.21 | 2.6 | –
8 | Cc1sc2nc1C(=O)N[C@@H]([C@H](O)c1ccccc1)c1nc(cs1)C(=O)N[C@@H](Cc1ccc(O)cc1)C(=O)NCC(=O)N1C[C@H](O)[C@H](C)[C@H]1c1nc(cs1)-c1nc(cs1)-c1nc(-c3nc(N(CCCCC(=O)O)C(=O)O[C@H]4CC[C@H](C(=O)O)CC4)cs3)ccc1-c1nc(cs1)C(=O)N[C@H]2CC(N)=O | 0.25 (≈ 0.167 µM) | 0.125 (≈ 0.0833 µM) | 0.25 (≈ 0.167 µM) | 0.125 (≈ 0.0833 µM) | 0.06 (≈ 0.04 µM) | 9700 (≈ 6470 µM) | – | – | – | survival at 5 mg/kg (Clostridioides difficile [9]): 25%; survival at 10 mg/kg (Clostridioides difficile [14]): 63%
9 | Cc1sc2nc1C(=O)N[C@@H]([C@H](O)c1ccccc1)c1nc(cs1)C(=O)N[C@@H](Cc1ccc(O)cc1)C(=O)NCC(=O)N1C[C@H](O)[C@H](C)[C@H]1c1nc(cs1)-c1nc(cs1)-c1nc(-c3nc(C(=O)NCCCCC(=O)O)cs3)ccc1-c1nc(cs1)C(=O)N[C@H]2CC(N)=O | 0.125 (≈ 0.0921 µM) | 0.125 (≈ 0.0921 µM) | 0.5 (≈ 0.368 µM) | 0.125 (≈ 0.0921 µM) | 0.06 (≈ 0.0442 µM) | 730 (≈ 538 µM) | 13 | – | – | –
10 | Cc1sc2nc1C(=O)N[C@@H]([C@H](O)c1ccccc1)c1nc(cs1)C(=O)N[C@@H](Cc1ccc(O)cc1)C(=O)NCC(=O)N1C[C@H](O)[C@H](C)[C@H]1c1nc(cs1)-c1nc(cs1)-c1nc(-c3nc(NC(=O)O[C@H]4CC[C@H](C(=O)O)CC4)cs3)ccc1-c1nc(cs1)C(=O)N[C@H]2CC(N)=O | 0.125 (≈ 0.0893 µM) | 0.125 (≈ 0.0893 µM) | 0.25 (≈ 0.179 µM) | 0.125 (≈ 0.0893 µM) | 0.03 (≈ 0.0214 µM) | 6 (≈ 4.29 µM) | – | – | – | –
